Results from the RNAGym collection of RNA variant scans (doi:10.1002/anie.201605470).

B1: Osa-1-4 twister ribozyme (parent)
chain: CCGCCUAACACUGCCAAUGCCGGUCCCAAGCCCGGAUAAAAGUGGAGGGGGCGG

Variants of: B1
Test: self-cleavage, relative activity (ratio to wild type); higher = more cleavage; co-transcriptional
In short: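 The 48 positions downstream of the cleavage site in a 54-nucleotide Oryza sativa twister ribozyme template were synthesised at 97 % wild-type base and 1 % of each other base. The template was transcribed in vitro at 37 °C for 2 h, with self-cleavage allowed during transcription. Reads with or without upstream sequence after deep sequencing marked cleavage status, and relative activity is fraction cleaved normalised to wild type.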

Row | Variant | self-cleavage
1 | G19C G53A | 0.06
2 | G19C G53U | 0.05
3 | C20A G13C | 0.01
4 | C20A G13U | 0.02
5 | C20A G13A | 0.13
6 | C20A G22A | 0.39
7 | C20A G22C | 0.07
8 | C20A G22U | 0.53
9 | G19C G42A | 0.05
10 | G19C G42C | 0.04
11 | G19C G42U | 0.02
12 | G19U G53A | 0.1
13 | G19U G53C | 0.06
14 | G19U G53U | 0.09
15 | C20A C25A | 0.19
16 | C20A C25G | 0.11
17 | C20A C25U | 0.78
18 | G19A G49A | 0.08
19 | G19A G49U | 0.08
20 | G19A G49C | 0.09
21 | G19U G22U | 0.12
22 | G19U G22A | 0.32
23 | G19U G22C | 0.05
24 | A17U G47C | 0.16

Row | Variant | self-cleavage
25 | A17U G47U | 0.45
26 | A17U G47A | 0.47
27 | G19U G23A | 0.07
28 | G19U G23C | 0.04
29 | G19U G23U | 0.04
30 | G19A G42C | 0.09
31 | G19A G42U | 0.06
32 | G19A G42A | 0.1
33 | G19U G34C | 0.2
34 | G19U G34U | 0.3
35 | G19U G34A | 0.52
36 | A17U U24G | 0.03
37 | A17U U24A | 0.3
38 | A17U U24C | 0.44
39 | G19A G45A | 0.07
40 | G19A G45C | 0.06
41 | G19A G45U | 0.06
42 | G19C G22A | 0.06
43 | G19C G22U | 0.03
44 | G19C G22C | 0.03
45 | U18A | 0.95
46 | U18C | 0.96
47 | U18G | 0.84
48 | G19C G54U | 0.4

Row | Variant | self-cleavage
49 | G19C G54C | 0.06
50 | G19C G54A | 0.11
51 | C20A C26U | 0.87
52 | C20A C26A | 0.08
53 | C20A C26G | 0.08
54 | C20A C32U | 0.08
55 | C20A C32A | 0.07
56 | C20A C32G | 0.05
57 | G19A G51U | 0.17
58 | G19A G51C | 0.08
59 | G19A G51A | 0.33
60 | A17U U18A | 0.89
61 | A17U U18C | 0.9
62 | A17U U18G | 0.87
63 | G19C U24A | 0.04
64 | G19C U24G | 0.04
65 | G19C U24C | 0.04
66 | G19C G48C | 0.02
67 | G19C G48U | 0.03
68 | G19C G48A | 0.02
69 | C20A U12G | 0.71
70 | C20A U12C | 0.57
71 | C20A U12A | 0.82
72 | U18A U43A | 0.83

Row | Variant | self-cleavage
73 | U18A U43C | 0.36
74 | U18A U43G | 0.58
75 | C20A G42C | 0.17
76 | C20A G42U | 0.07
77 | C20A G42A | 0.59
78 | G19A G34U | 0.39
79 | G19A G34C | 0.25
80 | G19A G34A | 0.61
81 | G19C G23A | 0.04
82 | G19C G23C | 0.02
83 | G19C G23U | 0.04
84 | G19C G44A | 0.07
85 | G19C G44C | 0.14
86 | G19C G44U | 0.07
87 | G19A U43C | 0.12
88 | G19A U43A | 0.23
89 | G19A U43G | 0.12
90 | U18G U24G | 0.05
91 | U18G U24A | 0.53
92 | U18G U24C | 0.38
93 | G19A G22C | 0.05
94 | G19A G22A | 0.35
95 | G19A G22U | 0.12
96 | G19U G30U | 0.04

Row | Variant | self-cleavage
97 | G19U G30C | 0.05
98 | G19U G30A | 0.05
99 | C20A G54C | 0.78
100 | C20A G54A | 0.75
101 | C20A G54U | 0.76
102 | C20A C9G | 0.68
103 | C20A C9A | 0.29
104 | C20A C9U | 0.53
105 | C20A G48C | 0.07
106 | C20A G48U | 0.09
107 | C20A G48A | 0.09
108 | A17U G48U | 0.08
109 | A17U G48C | 0.13
110 | A17U G48A | 0.16
111 | C20A G51A | 0.78
112 | C20A G51C | 0.28
113 | C20A G51U | 0.66
114 | C20A G35U | 0.94
115 | C20A G35A | 0.88
116 | C20A G35C | 0.9
117 | A17U U12A | 0.94
118 | A17U U12G | 0.44
119 | A17U U12C | 0.58
120 | A17U G51C | 0.19

Row | Variant | self-cleavage
121 | A17U G51A | 0.67
122 | A17U G51U | 0.38
123 | G19C U12C | 0.04
124 | G19C U12G | 0.06
125 | G19C U12A | 0.04
126 | G19U U37C | 0.84
127 | G19U U37A | 0.15
128 | G19U U37G | 0.53
129 | G19C U18A | 0.66
130 | G19C U18G | 0.91
131 | G19C U18C | 0.39
132 | G19A U37A | 0.88
133 | G19A U37G | 1
134 | G19A U37C | 1.03
135 | G19A U12C | 0.09
136 | G19A U12G | 0.13
137 | G19A U12A | 0.12
138 | G19A G48C | 0.06
139 | G19A G48U | 0.06
140 | G19A G48A | 0.06
141 | U18C U24A | 0.21
142 | U18C U24C | 0.24
143 | U18C U24G | 0.02
144 | G19U G42C | 0.06

Row | Variant | self-cleavage
145 | G19U G42A | 0.06
146 | G19U G42U | 0.04
147 | G19U G44A | 0.1
148 | G19U G44U | 0.19
149 | G19U G44C | 0.34
150 | G19A G54C | 0.24
151 | G19A G54U | 0.65
152 | G19A G54A | 0.31
153 | G19C G35A | 0.45
154 | G19C G35U | 0.42
155 | G19C G35C | 0.29
156 | A17U U43A | 0.91
157 | A17U U43G | 0.57
158 | A17U U43C | 0.8
159 | G19U G51A | 0.15
160 | G19U G51C | 0.07
161 | G19U G51U | 0.08
162 | G19U G48U | 0.04
163 | G19U G48A | 0.04
164 | G19U G48C | 0.03
165 | C20A G19U | 0.78
166 | C20A G19C | 0.31
167 | C20A G19A | 0.86
